Experimental findings from ChEMBL document CHEMBL3580554, “Design, synthesis, and anticonvulsant activity of new hybrid compounds derived from 2-(2,5-dioxopyrrolidin-1-yl)propanamides and 2-(2,5-dioxopyrrolidin-1-yl)butanamides” (J Med Chem, 2015) are described below.

Data set [1] has as its system Mus musculus. Nature of the data set: Anticonvulsant activity in ip dosed Swiss mouse assessed as protection against seizures measured at 1 hr of time to peak effect by maximal electroshock test. The format is functional. (The maximal electroshock test induces tonic seizures with an electrical stimulus.)
In data set [2] the test system is Mus musculus. Nature of the data set: Anticonvulsant activity in ip dosed Swiss mouse assessed as protection against seizures measured at 1 hr of time to peak effect by subcutaneous pentylenetetrazole seizure test. In kind it is functional.
Data set [3] relates to Mus musculus. Nature of the data set: Anticonvulsant activity in ip dosed Swiss mouse assessed as protection against seizures measured at 1 hr of time to peak effect by 6 Hz test by 6 Hz psychomotor seizure test. In kind it is functional.
Data set [4] is described as follows: Toxicity in ip dosed Swiss mouse assessed as induction of motor performance impairment measured within 60 seconds measured at 1 hr of time to peak effect by Chimney test. The format is organism-based. Conditions: in vivo. The method in brief: (§1)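 Neurotoxicity (TD50) estimated in mice i.p. by chimney test for motor coordination impairment; protective index calculated as TD50/ED50 for each seizure model.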

Data set [5] can be described thus: Protective index, ratio of neurotoxic TD50 in Swiss mouse by Chimney test to anticonvulsant ED50 in Swiss mouse measured at 1 hr of time to peak effect by 6 Hz test by 6 Hz psychomotor seizure test. The format is toxicity. Conditions: in vivo, read-out: Ratio TD50/ED50. Put shortly: as §1

The ED50 is the dose at which the effect has come halfway, by size or by number of responders. For orientation: TD50 means the dose at which the toxic effect under study appears in half of the subjects.

In the case of `CC[C@@H](C(N)=O)N1CCCC1=O`, the ED50 in data set [1] was above 500 mg/kg; in data set [2], above 500 mg/kg; in data set [3] it was 14.8 mg/kg. In addition, in data set [4], the TD50 at 1 h was above 500 mg/kg. Moreover, the selectivity ratio at 1 h in data set [5] was above 33.8.
